Source: ChEMBL document CHEMBL2331462, “Antiallodynic and analgesic effects of maslinic acid, a pentacyclic triterpenoid from Olea europaea” (J Nat Prod, 2013)
Activity calls are given as the source filed them.

Tests used:
[1] = tested on: Mus musculus; assay: Analgesic activity in CD-1 mouse assessed as inhibition of acetic acid-induced writhing response at 100 mg/kg, sc measured after 30 mins; format: functional, organism-based; set-up: dose 100 mg/kg
In short: (§1)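 Female CD-1 mice (25−30 g), dosed sc interscapularly in 2% Tween 80 in water (5 mL/kg), 30 min before ip 0.6% acetic acid (10 mL/kg). Writhes (torso stretches with back arching and leg extension) counted cumulatively over 30 min. Mean ± SEM of 8−12 mice per group versus vehicle, one-way ANOVA with Bonferroni.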

[2] = tested on: Mus musculus; assay: Antinociceptive activity in CD-1 mouse assessed as reduction of formalin-induced inflammatory pain at 100 mg/kg, sc administered 15 mins challenge measured after 10 to 50 mins; format: functional, organism-based; set-up: dose 100 mg/kg
[3] = tested on: Mus musculus; assay: Antinociceptive activity in CD-1 mouse assessed as reduction of formalin-induced inflammatory pain at 100 mg/kg, sc administered 15 mins challenge measured up to 5 mins; format: functional, organism-based; set-up: dose 100 mg/kg
[4] = tested on: Mus musculus; assay: Antiallodynic activity against capsaicin-induced secondary mechanical pain in CD-1 mouse assessed as paw withdrawal-latency at 100 mg/kg, sc measured after 30 mins post compound administration; format: functional, organism-based; set-up: dose 100 mg/kg
In short: (§2)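 Female CD-1 mice, sc dosing in 2% Tween 80 (5 mL/kg) 30 min before testing. Capsaicin (1 μg in 20 μL 1% DMSO) given ipl; 15 min later a 0.5 g force was applied with an electronic von Frey device ≥5 mm from the injection site toward the toes. Paw withdrawal latency recorded over three trials at 30 s intervals, 50 s cutoff. 8−12 mice per group, two-way ANOVA with Bonferroni.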

[5] = tested on: Mus musculus; assay: Neurotoxicity in CD-1 mouse assessed as impairment in motor coordination at 8 mg/kg, sc measured up to 3 hrs by rotarod test; format: toxicity, organism-based; set-up: dose 8 mg/kg, route subcutaneous; conditions: in vivo
In short: (§3)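 Female CD-1 mice trained three times on an accelerating rotarod (4 to 40 rpm over 5 min) 24 h before testing. Sc dosing in 2% Tween 80; latency to fall (300 s cutoff) recorded just before and 30, 60, 120 and 180 min after injection. 8−12 mice per group, two-way repeated-measures ANOVA with Bonferroni.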

[6] = tested on: Mus musculus; assay: Analgesic activity in CD-1 mouse assessed as inhibition of acetic acid-induced writhing response at 64 to 256 mg/kg, sc measured after 30 mins; format: functional, organism-based; in short: as §1
[7] = tested on: Mus musculus; assay: Neurotoxicity in CD-1 mouse assessed as impairment in motor coordination at 512 mg/kg, sc measured up to 3 hrs by rotarod test; format: toxicity, organism-based; set-up: dose 512 mg/kg, route subcutaneous; conditions: in vivo; in short: as §3
[8] = tested on: Mus musculus; assay: Antiallodynic activity against capsaicin-induced secondary mechanical pain in sc dosed CD-1 mouse assessed as paw withdrawal-latency measured after 30 mins post compound administration; format: functional, organism-based; in short: as §2
[9] = tested on: Mus musculus; assay: Antinociceptive activity in CD-1 mouse assessed as reduction of formalin-induced inflammatory pain at 1 % administered topically 15 mins challenge measured after 10 to 50 mins; format: functional, organism-based
In short: (§4)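 Female CD-1 mice, unanesthetized and restrained. 0.1 g of a 1% compound-enriched Carbopol gel (1% Carbopol, 2% triethanolamine, 5% propylene glycol) or vehicle gel was spread on the plantar hindpaw, ipsilateral or contralateral, 15 min before intraplantar formalin (20 μL, 5%). Licking/biting time scored for phase 1 (0−5 min) and phase 2 (10−50 min). 8−12 mice per group.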

[10] = tested on: Mus musculus; assay: Antinociceptive activity in CD-1 mouse assessed as reduction of formalin-induced inflammatory pain at 1 % administered topically 15 mins challenge measured up to 5 mins; format: functional, organism-based; in short: as §4
[11] = tested on: Mus musculus; assay: Neurotoxicity in CD-1 mouse assessed as impairment in motor coordination at 64 mg/kg, sc measured up to 3 hrs by rotarod test; format: toxicity, organism-based; set-up: dose 64 mg/kg, route subcutaneous; conditions: in vivo; in short: as §3
[12] = tested on: Mus musculus; assay: Antiallodynic activity against capsaicin-induced secondary mechanical pain in CD-1 mouse assessed as paw withdrawal-latency at 64 mg/kg, sc measured after 30 mins post compound administration; format: functional, organism-based; set-up: dose 64 mg/kg; in short: as §2

`CC(C)Cc1ccc(C(C)C(=O)O)cc1` (configuration not stated) was tested, and the inhibition [1] was “Active”, the Activity [2] was “Active” and the Activity [3] was “inactive”. For the same molecule, the Activity [4] was “inactive”.
For `NCC(CC(=O)O)c1ccc(Cl)cc1` (configuration not stated) [BACLOFEN], the Activity [5] was “Toxic”.
`CC1(C)CC[C@]2(C(=O)O)CC[C@]3(C)C(=CC[C@@H]4[C@@]5(C)C[C@@H](O)[C@H](O)C(C)(C)[C@@H]5CC[C@]43C)[C@@H]2C1` [MASLINIC ACID] was tested, and the inhibition [6] was “Active”, the Activity [7] was “Non-toxic” and the Activity [8] was “Dose-dependent effect”. The Activity [9] was “Active” and the Activity [10] was “inactive”.
`CC(C)C[C@H](CN)CC(=O)O` [PREGABALIN] was tested, and the Activity [11] was “Toxic” and the Activity [12] was “Active”.
